# Bioassay records (PubChem BioAssay)
# A selection: hits, their analogues and other compounds. The true share with any hit is near 2.3%.
# Rtt109 HAT inh = blocks Candida albicans Rtt109/Vps75 acetyltransferase activity; Q5AAJ8; purified Rtt109/Vps75, ThioGlo CoA-SH fluorescence, 4 h; inhibition, % at 34.9 µM; hit rate 0.16% among 330,000;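 active = inhibition of at least 50% in every replicate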
# Target sequence (Q5AAJ8 whole entry, looked up): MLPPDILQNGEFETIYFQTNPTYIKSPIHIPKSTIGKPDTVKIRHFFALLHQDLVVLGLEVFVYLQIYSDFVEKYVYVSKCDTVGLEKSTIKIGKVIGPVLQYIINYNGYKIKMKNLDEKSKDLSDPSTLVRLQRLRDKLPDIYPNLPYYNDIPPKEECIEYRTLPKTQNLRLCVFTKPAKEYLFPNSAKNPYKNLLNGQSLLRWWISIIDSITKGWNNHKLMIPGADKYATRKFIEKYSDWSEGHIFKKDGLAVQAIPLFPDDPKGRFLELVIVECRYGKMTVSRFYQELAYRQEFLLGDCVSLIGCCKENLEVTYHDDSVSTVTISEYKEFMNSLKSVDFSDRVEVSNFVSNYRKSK
# Arr AP2 block = blocks beta-arrestin peptide binding to AP2 adaptin. FITC-arrestin peptide / GST-AP2 beads, flow cytometry; AP2 beta2 appendage carries R879A mutation. inhibition, % at 10 µM. hit rate 0.31% among 340,000. AID 504490;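 active = inhibition above a set limit, near 3 SD of compounds lacking own fluorescence, cut at about 54% in these data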;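 also: plate controls were DMSO wells for no effect and 5 µM unlabelled arrestin peptide for full effect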
#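 Material – AP2 appendage R879A on GSH beads · Buffer or medium – PBS with 0.05% Tween 20 and 0.1% BSA · Probe or stimulus – fluorescein-tagged arrestin peptide at 50 nM final · Incubation – compound with beads 12 min RT, then probe 1 h RT · Detection – high-throughput flow cytometry of beads, ex 488, em 535 nm · Evaluation – percent response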
# N-glyco inh = blocks N-linked glycosylation in D54 reporter cells; AID 588692; reporter increase, % at 12.5 µM; hit rate 0.23% among 360,000; D54 ERlucT glycosylation luciferase reporter, 24 h; percent of 100 nM tunicamycin response;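 active = mean luciferase reporter signal, scaled so untreated is 0 and the glycosylation-blocking control 100, at or above a set limit in every replicate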;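 also: luciferase carries N-glycosylation sites so blocking glycosylation raises the light; 0% = median of neutral control wells and 100% = median of 100 nM tunicamycin wells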
# PfHsp90 yeast 2 = growth inhibition of yeast expressing Plasmodium Hsp90; S. cerevisiae expressing PfHsp90, BacTiter-Glo ATP, 48 h; yeast lacking PDR1 and PDR3 efflux regulators; hit rate 0.32% among 310,000; inhibition, % at 9.4 µM;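 active = every replicate shows inhibition above about 80%, whatever the replicate mean, limit read from the data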;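 also: 0% = DMSO neutral controls and 100% = 20 µM radicicol positive controls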
# HIV Env fusion = blocks HIV Env-driven cell-cell fusion; hit rate 1.1% among 360,000; inhibition, % at 12.3 µM; HeLa-JRFL Env/CEM21 cell fusion, luciferase;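 active = mean replicate inhibition score of at least 50 and every replicate individually at or above 50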;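 also: 0% = plate neutral controls and 100% = maraviroc near 300 nM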
# PAX8 reporter = lowers PAX8-driven luciferase in RMG-I cells; AID 652154; hit rate 1.2% among 360,000; RMG-I TPO-luciferase reporter, SteadyGlo, 24 h; inhibition, % at 12.6 µM;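 active = mean replicate inhibition at least 60% with every replicate also reaching 60%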;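 also: luciferase light reporting Pax8 driven TPO promoter activity; plate controls were median of neutral control wells for no effect and mitoxantrone controls for full effect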
# An asterisk follows results filed as active; i = inactive; ? = inconclusive; · = no result shown; [ ] = remark or other dose.
SMILES,Rtt109 HAT inh,Arr AP2 block,N-glyco inh,PfHsp90 yeast 2,HIV Env fusion,PAX8 reporter
CC(C)(C)C(=O)N1CCN(c2ccc(NC(=O)c3ccc([N+](=O)[O-])o3)cc2)CC1,3.0,23.4,-14.1,-79.6,-43.3,100.9*
COc1cccc(/C=C2\SC(=S)N(C(C)C(=O)NC3C=CS(=O)(=O)C3)C2=O)c1 (centres undefined),154.1*,1.6,-5.9,-16.0,-2.0,13.8
CNC[C@@H]1Oc2c(NS(C)(=O)=O)cccc2C(=O)N([C@H](C)CO)C[C@@H]1C,·,·,·,·,-0.8[16.7 µM],-13.9
CCCNC(=O)C1(C)CCN(Cc2ccc(OC)c3ccccc23)C1 (centres undefined),·,·,0.1,·,-215.3,-5.4
Cc1cc(OCC(=O)Nc2ccncc2)cc(C)c1Br,9.3,-0.8,-1.4,-5.5,46.1*,18.0
CC12CCC(=O)N1C(C(=O)Nc1cccc(S(=O)(=O)N3CCCCCC3)c1)CS2 (centres undefined),18.2,-3.9,-1.5,·,·,5.3
O=C(C[C@@H]1CC[C@H]2[C@@H](COC[C@H](O)CN2C(=O)c2ccccc2F)O1)N1CCOCC1,·,·,·,·,·,0.8
O=C(CNC(=S)N(Cc1ccccc1F)C1CCCCC1)NCC1CCCO1 (centres undefined),5.8,-27.1,-2.8,26.2,?,65.4*
COC(=O)c1ccc(Oc2nc(Nc3ccc(C)c(C)c3)nc(N(C)C)n2)cc1,-3.3,-10.1,2.1,·,64.7*,·
Cc1nn(Cc2ccc([N+](=O)[O-])cc2)c(=O)n1N(C)c1ncc(C(F)(F)F)cc1Cl,-1.7,-2.3,10.2,9.2,63.5*,7.8
CCOC(=O)/C(=C/c1c(C)n(C)c2ccc([N+](=O)[O-])cc12)C(C)=O,-0.2,19.9,44.3*,9.9,-96.2,-7.4
CC(=O)Nc1ccc2c(c1)C(=O)N(C)[C@@H]1CC[C@H](CC(=O)NCc3ccccc3Cl)O[C@@H]1CO2,·,·,·,·,-7.2[16.7 µM],1.1
C[C@H]1CN([C@@H](C)CO)S(=O)(=O)c2ccc(/C=C/c3ccccc3)cc2O[C@@H]1CN(C)C(=O)c1ccncc1,·,·,·,·,16.6[16.7 µM],·
CN(C(=O)c1cncc(Br)c1)C1C2CC3CC(C2)CC1C3 (centres undefined),59.2*,15.7,0.9,6.6,33.5,-27.1
CC(C)C[C@H]1CNC(=S)N1C[C@H]1CCCN1C[C@H](Cc1ccc(O)cc1)N1C[C@H](Cc2ccccc2)N(CC2CCCCCC2)C1=S,·,·,-4.4,·,94.0*,-8.8
COc1cc(-c2nc3cnccn3c2Nc2ccc(C)cc2)ccc1O,2.2,-6.2,26.1*,-25.7,·,·
Cc1ccc(C)c2c1c1ccccc1n2C,1.7,-21.4,0.4,-3.1,-1.8,-12.5
CC1CCC/C(=C\c2ccc(O)cc2)C1=O (centres undefined),4.3,-2.0,-2.7,8.3,-3.9,-2.5
O=C(CCNC(=O)c1ccc([N+](=O)[O-])cc1)Nc1cccc(S(=O)(=O)N2CCCCC2)c1,3.7,4.8,-1.5,-1.0,36.0,22.4
Cn1c(N)c(C(=O)CSc2ccccn2)c(=O)n(C)c1=O,-6.6,-8.2,2.6,6.0,-10.3,-19.9
CCOC(=O)c1ccc(N2C(=O)CC(N3CCN(Cc4ccccc4)CC3)C2=O)cc1 (centres undefined),10.2,5.1,-1.1,5.3,·,·
CCCCCC(CC(=O)NO)C(=O)NC(C(=O)N1CCCC1CO)C(C)C (centres undefined),-11.8,22.1,9.0,4.5,-8.4,90.1*
Oc1ccc(C[C@H]2CN([C@@H](Cc3ccccc3)CN3CCC[C@@H]3CN3C(=S)NC[C@@H]3Cc3ccccc3)C(=S)N2CC2CCCCC2)cc1,·,·,-11.3,·,6.9,13.1
C[C@@H]1CN([C@H](C)CO)C(=O)c2cc(NC(=O)Nc3ccc(C(F)(F)F)cc3)ccc2O[C@@H]1CN(C)S(=O)(=O)c1ccc(F)cc1,·,·,·,·,11.8[16.7 µM],8.6
CC(C)(C)C(=O)Nc1cc2nn(-c3ccccc3)nc2cc1Cl,5.2,5.9,-17.4,19.8,i,73.7*
